In the library only some 3.7% were active in any assay of this set; here they are far more common.
KCNK3 inh = human KCNK3 channel inhibitors, primary screen, CHO cells, FluxOR thallium flux, B-score; Potassium channel subfamily K member 3 (Homo sapiens), O14649; FluxOR fluorescence; hits give low values; B-score at 10 µM; 0.84% of 340,000 active; AID 602410, 2012;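 active = B-score under library mean minus 4 SD, starting fluorescence ratio at most library mean plus 5 SD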;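 also: more negative B-score means stronger inhibition of thallium flux through KCNK3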
Kir21 block = inhibitors of mouse Kir2.1 inward-rectifier potassium channel. Inward rectifier potassium channel 2 (Mus musculus), P35561. HEK293-Kir2.1, FluxOR thallium flux fluorescence; hits give low values. B-score at 10 µM. 0.85% of 310,000 active;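 active = fluorescence ratio B-score at or below minus 3 SD of library scores, with starting-brightness B-score within 2 SD, cut at about -4.2 in these data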;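 also: channel flux triggered by added potassium and thallium sulfate stimulus; B-score of peak minus minimum fluorescence over baseline after thallium stimulus; more negative B-score means stronger Kir2.1 block with less thallium influx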
hERG rescue = hERG rescue from dofetilide block, primary screen, cell-based, CHO-hERG, FluxOR thallium flux, dofetilide IC70; AID 1511, 2009; dofetilide IC70 present; 0.51% of 310,000 active; Voltage-gated inwardly rectifying potassium channel KCNH2 (Homo sapiens), Q12809; activation (rescue from dofetilide block), less the hit threshold, % at 10 µM;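 active = activation above the mean of controls blocked by dofetilide plus 5 SD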;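 also: thallium influx through hERG after potassium depolarization seen as dye fluorescence rise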
Target sequence (Q12809 whole entry, looked up): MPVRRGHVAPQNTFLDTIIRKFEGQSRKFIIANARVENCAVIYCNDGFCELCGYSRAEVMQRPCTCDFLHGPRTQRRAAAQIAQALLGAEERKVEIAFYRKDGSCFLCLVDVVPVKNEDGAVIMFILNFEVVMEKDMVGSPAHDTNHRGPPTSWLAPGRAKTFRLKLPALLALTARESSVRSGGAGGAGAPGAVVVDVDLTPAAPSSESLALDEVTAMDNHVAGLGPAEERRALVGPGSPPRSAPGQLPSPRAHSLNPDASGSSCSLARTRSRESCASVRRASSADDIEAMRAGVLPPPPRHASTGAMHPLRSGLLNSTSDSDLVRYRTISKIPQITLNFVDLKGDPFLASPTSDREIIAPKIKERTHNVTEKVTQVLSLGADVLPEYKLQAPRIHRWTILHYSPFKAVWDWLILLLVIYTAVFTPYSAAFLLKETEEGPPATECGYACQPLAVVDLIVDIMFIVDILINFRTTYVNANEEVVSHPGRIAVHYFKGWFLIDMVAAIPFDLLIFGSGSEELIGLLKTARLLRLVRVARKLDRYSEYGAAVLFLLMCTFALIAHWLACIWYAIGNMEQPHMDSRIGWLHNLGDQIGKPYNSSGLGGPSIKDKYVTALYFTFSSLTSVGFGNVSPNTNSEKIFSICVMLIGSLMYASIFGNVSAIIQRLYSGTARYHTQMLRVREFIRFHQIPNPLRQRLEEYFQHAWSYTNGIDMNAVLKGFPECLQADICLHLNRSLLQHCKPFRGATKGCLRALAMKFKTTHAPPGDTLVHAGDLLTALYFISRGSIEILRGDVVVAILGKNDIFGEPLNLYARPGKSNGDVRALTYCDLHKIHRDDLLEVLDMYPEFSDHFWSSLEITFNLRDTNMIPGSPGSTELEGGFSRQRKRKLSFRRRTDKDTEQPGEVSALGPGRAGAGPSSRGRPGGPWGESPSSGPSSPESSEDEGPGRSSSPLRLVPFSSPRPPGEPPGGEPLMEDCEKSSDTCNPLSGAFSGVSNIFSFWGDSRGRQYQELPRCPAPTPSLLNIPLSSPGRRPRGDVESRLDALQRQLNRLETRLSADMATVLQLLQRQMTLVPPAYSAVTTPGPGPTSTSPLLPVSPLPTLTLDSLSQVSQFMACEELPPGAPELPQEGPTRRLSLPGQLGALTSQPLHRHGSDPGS
KCNK9 inh = KCNK9 potassium channel inhibitors, primary screen, HEK293 cells, thallium flux; Potassium channel subfamily K member 9 (Homo sapiens), Q9NPC2; FluxOR thallium flux fluorescence; hits give low values; B-score at 10 µM; 1.2% of 310,000 active;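 active = ratio B-score over 3 SD below the library mean, with starting fluorescence within 5 SD of its mean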;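 also: negative B-score means less thallium flux so channel inhibition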
KCNQ1 act = potentiators or activators of KCNQ1 channel, primary screen, cell-based, thallium flux, high-throughput | Potassium voltage-gated channel subfamily KQT member 1 (Homo sapiens), P51787 | CHO-K1 KCNQ1, thallium flux FluxOR fluorescence; hits give high values | B-score at 10 µM | 0.35% of 310,000 active | AID 2648, 2010;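 active = fluorescence ratio B-score, a plate-corrected score, at least three library SD, with initial intensity B-score within 5 SD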
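Assay system: CHO-K1 cells stably expressing KCNQ1; Medium: assay buffer with matched DMSO; Also added: K+/Tl+ depolarizing stimulus; Dosing: single dose; Timing: dye 90 min, compound 20 min, room temperature; Measured by: kinetic FluxOR thallium fluorescence, 10-s 1-Hz baseline, 110-s post-stimulus read; Read-out: peak-minus-minimum fluorescence over initial fluorescence, negative-control normalized, B-scored.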
KCNQ1 inh = inhibitors of human KCNQ1 channel, primary screen, cell-based, thallium flux, high-throughput. Potassium voltage-gated channel subfamily KQT member 1 (Homo sapiens), P51787. CHO-K1 KCNQ1, FluxOR thallium flux fluorescence; hits give high values. B-score at 10 µM. 1.3% of 310,000 active. AID 2642, 2010;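 active = compounds whose thallium flux B-score, printed positive for inhibition, exceeds three library SD while starting fluorescence stays within three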;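 also: channel opened by potassium depolarization with thallium stimulus after 20 min compound exposure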
Large screens that a line does not name were inactive.

Cc1ccc(-c2n[nH]c(=S)nc2-c2ccc(C)cc2)cc1	hERG rescue 6.7
O=C(c1ccco1)N(Cc1ccc([N+](=O)[O-])cc1)c1ccc(Cl)cc1	none
O=C1NC(=Nc2ccccc2)S/C1=C\c1ccccc1	none
Cc1cccc(C(=O)NNC(=S)NC(=O)c2ccccc2)c1	KCNQ1 act 23
CCOP(=O)(OCC)C(NCc1ccccc1)c1ccc(Br)cc1 (stereo unspecified)	Kir21 block -4.3
CNC(=O)c1ccccc1Nc1ccc(SC(F)F)cc1	KCNQ1 inh 6
C(C#CCN1CCOCC1)#CCN1CCOCC1	none (no result: Kir21 block, hERG rescue, KCNK9 inh, KCNQ1 act, KCNQ1 inh)
Cc1nc2ccccc2c(=O)n1NC(=O)c1ccc(Cl)c(Cl)c1	none
O=C(N/N=C/c1cn(-c2ccccc2)nc1-c1ccc(F)cc1)c1ccc(Br)o1	KCNK3 inh -8.7
CC(C)(C)NCc1cc(Br)ccc1OCc1cccs1	Kir21 block -4.79
COc1ccc(-c2[nH]ncc2CN(CCO)CC23CC4CC(CC(C4)C2)C3)c(OC)c1	Kir21 block -5.6
O=C(COc1ccccc1F)NCC(c1ccc(F)cc1)N1CCOCC1 (stereo unspecified)	none (no result: Kir21 block, hERG rescue, KCNK9 inh, KCNQ1 act, KCNQ1 inh)
CN(C(=O)c1cc2n(n1)C(C(F)(F)F)CC(c1ccco1)N2)c1ccccc1 (stereo unspecified)	KCNK9 inh -6.69
O=C(Cc1ccc(F)cc1)OCC(=O)N1CCN(S(=O)(=O)c2ccc(Cl)cc2)CC1	none
CN(Cc1ccc(Cl)c(Cl)c1)C(=O)C1CSC2(C)CCC(=O)N12 (stereo unspecified)	none (no result: Kir21 block, hERG rescue, KCNK9 inh, KCNQ1 act, KCNQ1 inh)
Cc1ccc([N+](=O)[O-])cc1N=C1C(=O)Nc2ccccc21	none
CCOC(=O)c1ccc(Nc2nc(-c3cccnc3)nc3ccccc23)cc1	KCNK9 inh -7.1
CC(C)c1ccc(/C=C/C(=O)NC(=S)NN2CCOCC2)cc1	none
c1ccc(C(c2ccccn2)c2ccccn2)cc1	none
CCc1cnccc1CCC(=O)Nc1ccccc1C	none
N#Cc1c(-c2ccccc2)nc(SCC(=O)NC2CCCCC2)[nH]c1=O	none
Cc1cc(NC(=O)CSCC(=O)Nc2ccccc2Oc2ccccc2)no1	Kir21 block -4.8
CCOC(=O)c1cc2sccc2n1CC(=O)O	none
COc1ccccc1C=NN=C(NN=Cc1ccccc1OC)NN=Cc1ccccc1OC	KCNK3 inh -11.2 (no result: Kir21 block, hERG rescue, KCNK9 inh, KCNQ1 act, KCNQ1 inh)
COc1ccc(S(=O)(=O)N2CCCC2C(=O)Nc2nnc(-c3cccnc3)s2)cc1 (stereo unspecified)	hERG rescue 7.5
COc1ccc(N(Cc2cc3cc(OC)ccc3[nH]c2=O)S(=O)(=O)c2ccc(NC(C)=O)cc2)cc1	none
CCN(C(=O)COC(=O)C(C)(C)Oc1ccc(Cl)cc1)c1c(N)n(Cc2ccccc2)c(=O)[nH]c1=O	none (no result: Kir21 block, hERG rescue, KCNK9 inh, KCNQ1 act, KCNQ1 inh)
COCCCn1c(SCC(=O)N2CCOCC2)nc2ccccc2c1=O	none
Cn1c(SCc2nc3ccccc3c(=O)[nH]2)nc2ccccc21	none
CCOC(=O)c1c(NC(=O)CSc2nnnn2CC)sc(C)c1C	KCNK9 inh -7.7
Cc1ccc2sc(=O)[nH]c2c1	none
CCCCc1nc2ccccc2c(N)c1CCC (tested in a mixture with another compound)	Kir21 block -8.3
COC(=O)Oc1c(Br)c(=O)oc2ccccc12	Kir21 block -4.8
CC(C)(C)c1ccc(C(=O)NNc2ncccc2-n2cccc2)cc1	KCNQ1 inh 7
C[n+]1ccc(/C=C/c2c[nH]c3ccc(F)cc23)cc1	KCNK9 inh -6.69, KCNQ1 inh 11
COC(=O)C1=C(C)N(c2cccc(OC)c2)C(=O)/C1=C\c1ccco1	KCNK9 inh -7.3
CCOC(=O)c1c(C)oc2c1c(C(c1cccnc1)N1CCCCC1)c(O)c1ccccc12 (stereo unspecified)	KCNQ1 inh 6
O=C(Nc1ccc(Cl)cc1)c1ccc(Br)cc1F	none
Cn1ccnc1C(=O)c1cccc([N+](=O)[O-])c1	KCNQ1 act 8
CC(OC(=O)c1ccc(Cl)nc1)C(=O)Nc1ccc2c(c1)OCO2 (stereo unspecified)	none (no result: Kir21 block, hERG rescue, KCNK9 inh, KCNQ1 act, KCNQ1 inh)
O=C(CN1CCN(c2ccccc2F)CC1)N1CCc2ccccc21	none
O=C(CCC(=O)NNC(=O)c1ccc(Cl)cc1Cl)NCc1ccccc1	none (no result: Kir21 block, hERG rescue, KCNK9 inh, KCNQ1 act, KCNQ1 inh)
Cn1cccc1C(=O)NC(=O)COC(=O)c1ccccc1O	hERG rescue 5.3
COc1ccc(-c2cc(-c3ccccc3)nc(NN)n2)cc1OC	none
CC(Nc1nc(-c2ccccc2F)nc2ccccc12)c1ccccc1 (stereo unspecified)	KCNK9 inh -7.5
NS(=O)(=O)c1ccc(NC(=O)c2ccc(F)cc2F)c(NC(=O)c2ccc(F)cc2F)c1	none
OC(c1ccccc1)(C1CCCCC1)C(CN1CCOCC1)c1ccccc1 (stereo unspecified)	KCNQ1 inh 6
Cc1cc(N)ccc1N1CCCC1	KCNQ1 inh 7
C=CCn1c(SCc2csc(-c3ccc(C)cc3)n2)nnc1-c1ccccc1OC	Kir21 block -7.7, KCNQ1 inh 6
Cc1cccc(NC(=O)c2cccc(NS(=O)(=O)c3ccc(Cl)cc3)c2)c1	KCNQ1 inh 10
Cc1ccc(C)c(SCC(=O)NC2CCS(=O)(=O)C2)c1 (stereo unspecified)	none (no result: Kir21 block, hERG rescue, KCNK9 inh, KCNQ1 act, KCNQ1 inh)
CCCn1c(N)c(N(CCOC)C(=O)c2ccc(F)cc2F)c(=O)[nH]c1=O	none
Cc1ccc(S(=O)(=O)Cc2cc(F)c([N+](=O)[O-])cc2[N+](=O)[O-])cc1	KCNK3 inh -10.4
COC(=O)c1cc(NC(=O)c2cccs2)ccc1N1CCOCC1	none
CCCN(CCC)C(=S)NC1CC2C=CC1C2 (stereo unspecified)	Kir21 block -4.67
C[n+]1c2n(c3ccccc31)N=C(c1ccc(-c3ccccc3)cc1)CS2	KCNQ1 inh 12
CC(C)OC(=O)c1cc(NC(=S)Nc2ccc([N+](=O)[O-])cc2)cc(C(=O)OC(C)C)c1	KCNQ1 inh 10
Cc1cc2c3c([nH]c2cc1S(=O)(=O)NCCCOC(C)C)CC(C)(C)CC3=O	none
Cc1cc(=S)[nH]c2c(C)cccc12	hERG rescue 5.0
Cc1ccc(S(=O)(=O)N2CCSC2c2ccco2)cc1 (stereo unspecified)	Kir21 block -4.3
COc1ccc(Cc2nn3c(-c4ccccc4Br)nnc3s2)cc1	none

Assay outcomes (PubChem)
